Assay results from ChEMBL document CHEMBL1240366, “Blockade of X4-tropic HIV-1 cellular entry by GSK812397, a potent noncompetitive CXCR4 receptor antagonist” (Antimicrob Agents Chemother, 2010).
Activity calls are given as the source filed them. No cut-off for these calls is given here.

What was measured:
[1] = tested on: Human immunodeficiency virus 1; test: Antiviral activity against HIV1 isolate 05-121777 assessed as inhibition of viral replication after 7 days by scintillation counting; type: functional, organism-based; settings: Human immunodeficiency virus 1, isolate 05-121777, 168 h
[2] = tested on: Human immunodeficiency virus 1; test: Antiviral activity against HIV1 isolate 05-121797 assessed as inhibition of viral replication after 7 days by scintillation counting; type: functional, organism-based; settings: Human immunodeficiency virus 1, isolate 05-121797, 168 h
[3] = tested on: Human immunodeficiency virus 1; test: Antiviral activity against HIV1 isolate 05-121775 assessed as inhibition of viral replication after 7 days by scintillation counting; type: functional, organism-based; settings: Human immunodeficiency virus 1, isolate 05-121775, 168 h
[4] = tested on: PBMC; test: Cytotoxicity against human PBMC infected with HIV1 3B after 96 hrs by celltiter glow assay
[5] = tested on: Human immunodeficiency virus 1; test: Antiviral activity against HIV1 isolate 05-121780 assessed as inhibition of viral replication after 7 days by scintillation counting; type: functional, organism-based; settings: Human immunodeficiency virus 1, isolate 05-121780, 168 h
[6] = Volume of distribution at steady state in monkey at 1 mg/kg, iv administered as single dose after 24 hrs by liquid chromatography-mass spectroscopy; type: ADME, organism-based, Macaca mulatta; set-up: dose 1 mg/kg, route intravenous; settings: rhesus monkey, in vivo, read-out: Vdss
[7] = biological target: C-X-C chemokine receptor type 4 (Homo sapiens) (UniProt P61073); test: Inhibition of CXCR4-mediated chemotaxis in SDF1-stimulated human U937 cells treated 15 mins before SDF1 challenge measured after 2 hrs by luminescence assay; type: cell-based; settings: U-937
Chain of C-X-C chemokine receptor type 4 (Homo sapiens) (P61073 whole entry): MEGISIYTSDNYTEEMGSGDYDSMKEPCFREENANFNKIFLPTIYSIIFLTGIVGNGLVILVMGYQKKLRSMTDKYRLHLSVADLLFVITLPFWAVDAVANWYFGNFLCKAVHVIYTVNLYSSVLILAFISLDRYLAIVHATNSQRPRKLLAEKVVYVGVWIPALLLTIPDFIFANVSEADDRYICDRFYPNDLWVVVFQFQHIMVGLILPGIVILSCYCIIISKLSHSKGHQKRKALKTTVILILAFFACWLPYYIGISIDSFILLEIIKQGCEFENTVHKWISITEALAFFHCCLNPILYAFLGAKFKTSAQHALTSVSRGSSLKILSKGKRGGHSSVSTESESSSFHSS
Method in brief: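 U937 cells (endogenous CXCR4) in RPMI with 2% FCS and 10 mM HEPES, 5 × 10^6 cells/ml, preincubated 15 min with compound, then placed above a 5.0 μm filter. The lower chamber held the same compound concentration plus SDF-1. Migration ran 2 h. Migrated cells were quantified by ATP luminescence. Viability was checked under identical conditions. For mode of action, SDF-1 concentration-response curves were run at increasing compound concentrations.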

[8] = Clearance in rat at 1 mg/kg, iv administered as single dose after 24 hrs by liquid chromatography-mass spectroscopy; type: ADME, organism-based; set-up: dose 1 mg/kg, route intravenous; settings: in vivo
Method in brief: (§1)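 Single intravenous dose of 1 mg/kg. Plasma was sampled at serial times over 24 h and measured by LC-MS/MS. Clearance was derived by pharmacokinetic analysis.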

[9] = biological target: C-X-C chemokine receptor type 4 (Homo sapiens) (UniProt P61073); test: Noncompetitive antagonist activity at human CXCR4 expressed in HEK293 cells assessed as inhibition of SDF1-induced increase in intracellular calcium level treated 15 mins before agonist challenge measured after 1 hr by FLIPR assay; type: functional, cell-based
[10] = tested on: Human immunodeficiency virus 1; test: Antiviral activity against HIV1 isolate 05-121776 assessed as inhibition of viral replication after 7 days by scintillation counting; type: functional, organism-based; settings: Human immunodeficiency virus 1, isolate 05-121776, 168 h
[11] = Clearance in mouse at 1 mg/kg, iv administered as single dose after 24 hrs by liquid chromatography-mass spectroscopy; type: ADME, organism-based; set-up: dose 1 mg/kg, route intravenous; settings: in vivo; method in brief: as §1
[12] = tested on: Human immunodeficiency virus 1; test: Antiviral activity against HIV1 JRCSF assessed as inhibition of viral replication by cell-based assay; type: functional; settings: JRCSF ISOLATE
[13] = tested on: Human immunodeficiency virus 1; test: Antiviral activity against HIV1 isolate 05-121789 assessed as inhibition of viral replication after 7 days by scintillation counting; type: functional, organism-based; settings: Human immunodeficiency virus 1, isolate 05-121789, 168 h
[14] = biological target: C-X-C chemokine receptor type 4 (Homo sapiens) (UniProt P61073); test: Antagonist activity at human CXCR4 expressed in HEK293 cells assessed as inhibition of SDF1-induced increase in intracellular calcium level treated 15 mins before agonist challenge measured after 1 hr by FLIPR assay relative to control; type: functional, cell-based
Method in brief: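 HEK-293 cells transiently transduced by BacMam with CXCR4 (MOI 50) and chimeric Gqi5 (MOI 12.5), plated 40,000 per well, left 24 h at 37°C for expression. Cells then loaded with calcium dye in DMEM/F-12 containing 2.5 mM probenecid and 0.1% BSA for 1 h at 37°C. Intracellular calcium read by FLIPR. For antagonism, compound was added 15 min before SDF-1, used at an EC80 concentration.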

[15] = tested on: Human immunodeficiency virus 1; test: Antiviral activity against HIV1 isolate 05-121796 assessed as inhibition of viral replication after 7 days by scintillation counting; type: functional, organism-based; settings: Human immunodeficiency virus 1, isolate 05-121796, 168 h
[16] = tested on: Human immunodeficiency virus 1; test: Antiviral activity against HIV1 isolate 05-121781 assessed as inhibition of viral replication after 7 days by scintillation counting; type: functional, organism-based; settings: Human immunodeficiency virus 1, isolate 05-121781, 168 h
[17] = Volume of distribution at steady state in mouse at 1 mg/kg, iv administered as single dose after 24 hrs by liquid chromatography-mass spectroscopy; type: ADME, organism-based; set-up: dose 1 mg/kg, route intravenous; settings: in vivo, read-out: Vdss
[18] = biological target: Cytochrome P450 3A4 (Homo sapiens, UniProt P08684); test: Inhibition of CYP3A4 up to 30 uM; type: ADME
Chain of Cytochrome P450 3A4 (P08684 whole entry): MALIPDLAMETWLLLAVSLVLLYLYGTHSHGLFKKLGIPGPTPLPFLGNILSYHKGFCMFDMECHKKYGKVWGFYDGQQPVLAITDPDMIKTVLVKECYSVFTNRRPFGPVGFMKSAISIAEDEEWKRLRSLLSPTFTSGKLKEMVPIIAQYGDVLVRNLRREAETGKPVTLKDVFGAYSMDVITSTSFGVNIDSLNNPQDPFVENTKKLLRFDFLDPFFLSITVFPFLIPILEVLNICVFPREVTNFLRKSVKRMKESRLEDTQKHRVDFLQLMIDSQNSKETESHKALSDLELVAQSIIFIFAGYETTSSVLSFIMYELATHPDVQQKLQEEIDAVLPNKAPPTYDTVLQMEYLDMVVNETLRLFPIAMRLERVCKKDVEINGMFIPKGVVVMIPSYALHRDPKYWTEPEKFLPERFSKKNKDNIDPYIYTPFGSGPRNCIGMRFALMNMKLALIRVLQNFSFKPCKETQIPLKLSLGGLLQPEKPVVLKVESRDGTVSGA

[19] = biological target: C-X-C chemokine receptor type 4 (Homo sapiens) (UniProt P61073); test: Antagonist activity at human CXCR4 expressed in HEK293 cells assessed as inhibition of SDF1-induced increase in intracellular calcium level treated 15 mins before agonist challenge measured after 1 hr by FLIPR assay; type: functional, cell-based
[20] = tested on: Human immunodeficiency virus 1; test: Antiviral activity against HIV1 isolate 05-121784 assessed as inhibition of viral replication after 7 days by scintillation counting; type: functional, organism-based; settings: Human immunodeficiency virus 1, isolate 05-121784, 168 h
[21] = Oral bioavailability in monkey at 3 mg/kg administered as single dose after 24 hrs by liquid chromatography-mass spectroscopy; type: ADME, organism-based, Macaca mulatta; settings: rhesus monkey, in vivo
[22] = Oral bioavailability in mouse at 3 mg/kg administered as single dose after 24 hrs by liquid chromatography-mass spectroscopy; type: ADME, organism-based; settings: in vivo
[23] = tested on: Human immunodeficiency virus 1; test: Antiviral activity against HIV1 isolate 05-121798 assessed as inhibition of viral replication after 7 days by scintillation counting; type: functional, organism-based; settings: Human immunodeficiency virus 1, isolate 05-121798, 168 h
[24] = Volume of distribution at steady state in dog at 1 mg/kg, iv administered as single dose after 24 hrs by liquid chromatography-mass spectroscopy; type: ADME, organism-based, Canis lupus familiaris; set-up: dose 1 mg/kg, route intravenous; settings: in vivo, read-out: Vdss
[25] = tested on: Human immunodeficiency virus 1; test: Antiviral activity against HIV1 isolate 05-121787 assessed as inhibition of viral replication after 7 days by scintillation counting; type: functional, organism-based; settings: Human immunodeficiency virus 1, isolate 05-121787, 168 h
[26] = tested on: Human immunodeficiency virus 1; test: Antiviral activity against HIV1 3B infected in human HOS cells after 72 hrs by luminescence assay in presence of 1 mg/ml alpha-acid glycoprotein; type: functional, organism-based; settings: Human immunodeficiency virus 1, 3B
[27] = Half life in rat at 3 mg/kg, po administered as single dose by liquid chromatography-mass spectroscopy; type: ADME, organism-based; set-up: dose 3 mg/kg, route oral; settings: in vivo
[28] = tested on: HEK293; test: Cytotoxicity against HEK293 cells after 24 hrs by MTS assay; type: cell-based; settings: Homo sapiens, HEK293, 24 h
Method in brief: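 Viability in the cell-cell fusion format (BacMam-transduced HEK-293 cells mixed with HOS cells). Compound was added to the cell mix, and viability was read after 24 h with MTS dye.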

[29] = Half life in monkey at 3 mg/kg, po administered as single dose by liquid chromatography-mass spectroscopy; type: ADME, organism-based, Macaca mulatta; set-up: dose 3 mg/kg, route oral; settings: rhesus monkey, in vivo
Method in brief: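 Single oral dose of 3 mg/kg. Plasma was sampled at serial times over 24 h and measured by LC-MS/MS. Half-life was derived by pharmacokinetic analysis.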

[30] = tested on: Human immunodeficiency virus 1; test: Antiviral activity against HIV1 isolate 05-121774 assessed as inhibition of viral replication after 7 days by scintillation counting; type: functional, organism-based; settings: Human immunodeficiency virus 1, isolate 05-121774, 168 h

With `CN1CCN(c2cccc3nc(CN(C)[C@H]4CCCc5cccnc54)c(CO)n23)CC1` the IC50 [1] was 1 nM, the IC50 [2] was 1 nM and the IC50 [3] was 1 nM. It also gave an IC50 [4] of over 1000 nM, an IC50 [5] of 1 nM and a Vd [6] of 5.9 L/kg. For the same molecule, the inhibition [7] was “Dose-dependent effect”, the clearance [8] was 4.5 mL/min/kg and the Activity [9] was “Active”. For the same molecule, the IC50 [10] was 1 nM, the clearance [11] was 15.9 mL/min/kg and the inhibition [12] was “inactive”. It also gave an IC50 [13] of 1 nM, an inhibition [14] of 110% and an IC50 [15] of 1 nM. The IC50 [16] was 1 nM, the Vd [17] was 4.2 L/kg and the “inhibition (INH)” value [18] was “Not Active”. For the same molecule, the Activity [19] was “Dose-dependent effect”, the IC50 [20] was 1 nM and the bioavailability [21] was 17%. It also gave a bioavailability [22] of 10%, an IC50 [23] of 1 nM and a Vd [24] of 5.3 L/kg. The IC50 [25] was 1 nM, the IC50 [26] was 2.87 nM and the half-life [27] was 516 min. It also gave an IC50 [28] of over 1000 nM, a half-life [29] of over 720 min and an IC50 [30] of 1 nM.
